Calb biofilm kill – clotrimazole potentiators killing Candida biofilms, primary screen, with clotrimazole, Alamar Blue; AID 834, 2007; C. albicans biofilm + clotrimazole; inhibition, % at 6 µM; 0.14% of 85,000 active;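 active = inhibition above 20%; inactive = inhibition below 20%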;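 note: preformed 24 hr biofilms exposed to compound for 48 hr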
tolC growth inh – growth inhibitors of E. coli tolC mutant, primary screen, strain BW25113 ΔtolC::kan, 384-well; OD615; growth inhibition, % at 10 µM (by protocol); 2.2% of 65,000 active; AID 573, 2007;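 active = growth inhibition at or above a cutoff equal to the mean over every tested compound plus 3 SD, cut at about 60% in these data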;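 note: growth measured after 20 h incubation at 37 °C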
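Test system: E. coli BW25113 ΔtolC::kan bacteria; incubation: 37 °C, 20 h exposure; medium: LB broth supplemented with 50 µg/mL kanamycin; read-out basis: percent growth inhibition; signal: A615 absorbance measurement; compound: 10 µM final, single dose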
PostGolgi yeast – phenotypic screen on post-Golgi transport, primary screen. post-Golgi transport phenotypic cell assay. inhibition, % at 10 µM. 0.9% of 98,000 active;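 note: yeast cells grown in 1536-well plates; yeast grown about 18 h at 30C before absorbance read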
FAK blocker – FAK kinase inhibitors, primary screen, biochemical | AID 727, 2007 | inhibition, %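 (tested at 7 µM)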 | biochemical FAK kinase activity assay | 0.84% of 97,000 active; in the data active = inhibition above about 19%
PTK2B oligo ant – antagonists of Pyk2 self-association, primary screen, Q293 cells, FERM NanoBiT luminescence, HTS; active compounds read low; Protein-tyrosine kinase 2-beta (Homo sapiens), Q14289; 0.83% of 99,000 active; z-score (the deposit names both 25 µM and 10 µM); AID 1347419, 2020;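 active = Z-score of -3 or lower, scaled per plate to the spread of control and sample wells; inactive = z-score above -3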;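 note: negative z-score means lost luminescence so less FERM oligomerization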
Target sequence (Q14289 whole entry, looked up): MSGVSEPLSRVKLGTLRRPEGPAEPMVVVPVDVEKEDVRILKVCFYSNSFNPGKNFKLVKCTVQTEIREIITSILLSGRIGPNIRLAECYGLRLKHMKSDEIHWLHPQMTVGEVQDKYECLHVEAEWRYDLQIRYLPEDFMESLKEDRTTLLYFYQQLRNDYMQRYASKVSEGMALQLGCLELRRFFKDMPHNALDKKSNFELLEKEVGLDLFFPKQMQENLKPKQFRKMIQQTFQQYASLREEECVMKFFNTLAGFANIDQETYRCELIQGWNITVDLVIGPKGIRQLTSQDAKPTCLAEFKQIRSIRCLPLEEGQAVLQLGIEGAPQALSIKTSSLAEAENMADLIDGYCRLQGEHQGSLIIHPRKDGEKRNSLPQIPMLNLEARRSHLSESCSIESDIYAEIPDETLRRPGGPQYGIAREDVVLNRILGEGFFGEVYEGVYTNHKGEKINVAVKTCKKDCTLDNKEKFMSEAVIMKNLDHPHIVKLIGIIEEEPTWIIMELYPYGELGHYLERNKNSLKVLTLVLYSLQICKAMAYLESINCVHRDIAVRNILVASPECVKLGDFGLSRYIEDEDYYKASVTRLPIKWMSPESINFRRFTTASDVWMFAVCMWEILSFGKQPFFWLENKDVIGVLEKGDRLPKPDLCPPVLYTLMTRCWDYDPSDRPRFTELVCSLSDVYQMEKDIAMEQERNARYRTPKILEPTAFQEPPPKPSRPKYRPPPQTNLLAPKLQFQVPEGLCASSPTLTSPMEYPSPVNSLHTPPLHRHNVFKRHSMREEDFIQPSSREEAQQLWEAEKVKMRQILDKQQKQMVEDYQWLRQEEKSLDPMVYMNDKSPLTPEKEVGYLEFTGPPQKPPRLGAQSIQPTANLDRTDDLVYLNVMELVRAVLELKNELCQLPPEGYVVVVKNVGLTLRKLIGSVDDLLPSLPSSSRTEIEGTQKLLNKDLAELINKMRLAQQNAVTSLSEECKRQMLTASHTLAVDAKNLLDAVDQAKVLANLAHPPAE
PostGolgi ctrl – growth inhibition of yeast control strain, primary screen, counter-screen for post-Golgi transport modulator project | efflux-deficient yeast background strain, growth absorbance A615, 16 h | inhibition, % at 10 µM | 5% of 98,000 active
Numbers stand for hits; – = inactive; · = not tested or not shown. An excerpt weighted towards active compounds, which were near 6.9% of everything screened. Cut-off read from the data, not from the text of the source, unless noted: active = inhibition above about 30%; inactive = the rest.

SMILES	Calb biofilm kill	tolC growth inh	PostGolgi yeast	FAK blocker	PTK2B oligo ant	PostGolgi ctrl
COCCOC(=O)c1[nH]c2c(c1C)C(=O)C(C(=O)OC)C(C)C2 (stereo unspecified)	–	–	–	–	·	–
COc1ccc(/C=C2\C(=O)N(c3c(Cl)cc(Cl)cc3Cl)N=C2NC(=O)c2cccc([N+](=O)[O-])c2)cc1	·	·	·	·	-3.7	·
Cc1ccc(-n2c(SCC(=O)Nc3cc(C)on3)nc3c([nH]c4ccccc43)c2=O)cc1	–	·	–	–	·	–
Cn1c(SCc2ccccc2Cl)nc2ccccc21	–	·	–	–	–	–
CCOC(=O)C1=C(O)/C(=C\c2ccc(CNC(=O)C(=O)Nc3ccc(C)c(C)c3)o2)N=C1C	69	·	–	–	·	–
COC(CNC(=O)c1cc(C(=O)c2c(-c3c(Cl)cccc3Cl)noc2C)c[nH]1)OC	·	·	–	–	–	–
Cc1cc(C)nc(/N=c2/ssnc2Cl)c1	–	–	64	–	–	54
Cc1nn(-c2ccc(F)cc2)c2nc(N)c(C#N)c(-c3cccs3)c12	–	–	–	–	–	–
Cc1ccc(C(=O)O/N=C/c2c(N3CCOCC3)n(C)c3ccccc23)cc1	·	·	–	–	–	32
O=C(c1cc2c(s1)CCCC2)N1CCN(Cc2ccc3c(c2)OCO3)CC1	–	–	36.3	–	–	–
Cn1c(N2CCOCC2)c(/C=N/OC(=O)c2ccc(F)cc2)c2ccccc21	·	·	42	–	–	34
Cc1ccc(CNC(=O)CCc2nc(-c3cccs3)no2)cc1	–	·	–	–	·	43
COc1ccc(S(=O)(=O)N2CCCC(C(=O)Nc3ccc(OC)c(OC)c3)C2)cc1 (stereo unspecified)	–	–	–	–	–	39
CC1CCc2c(sc(NC(=O)c3ccc(Cn4cc([N+](=O)[O-])cn4)o3)c2C#N)C1 (stereo unspecified)	–	·	–	–	–	38
C=CCn1c(SCC(O)Cn2c3ccccc3c3ccccc32)nnc1-c1ccco1 (stereo unspecified)	–	81	–	–	–	46
Nc1c(C(=O)NCc2ccccc2)nnn1Cc1ccc(F)cc1	–	–	–	·	·	–
COc1ccc(CCNc2oc(-c3ccccc3OC)nc2C#N)cc1	–	–	–	–	–	–
O=C1C(=O)c2ccc(-c3ccccc3)cc2-c2ccccc21	–	·	·	56	-4.8	·
COc1ccc(Cl)cc1S(=O)(=O)N1CCN(c2ccc(F)cc2)CC1	–	–	–	–	–	–
COc1ccc(Nc2nc(N)nc(CSc3nnc(N)s3)n2)cc1	–	·	32.4	–	–	–
COCCCNC(=O)c1c(N)n(-c2cccc(S(N)(=O)=O)c2)c2nc3ccccc3nc12	–	–	–	–	–	–
S=C(c1ccc(N2CCOCC2)cc1)N1CCOCC1	–	–	–	–	–	–
Cn1c(N2CCOCC2)nc2c1c(=O)n(Cc1ccc(Cl)cc1)c(=O)n2C	–	–	·	–	–	·
Cc1cccc(NS(=O)(=O)c2ccc(Br)s2)n1	–	·	–	–	–	–
c1csc(-n2nc3ccccc3n2)c1	–	–	–	–	–	–
SMILES	Calb biofilm kill	tolC growth inh	PostGolgi yeast	FAK blocker	PTK2B oligo ant	PostGolgi ctrl
Cc1noc(NS(=O)(=O)c2ccc(NC(=O)CSc3nc4ccccc4s3)cc2)c1C	–	–	–	–	–	33
CCOc1ccc(-n2c(N)c(C(=O)NCc3cccnc3)sc2=S)cc1	–	·	–	–	–	32
COCCn1c(SCCCC(=O)c2ccc(Br)cc2)nnc1-c1ccncc1	–	·	–	–	–	36
Oc1cccc(-c2nc3c4c(ncn3n2)-c2ccccc2CC42CCCC2)c1	·	·	–	–	-3.1	–
COc1ccc(NC(=O)c2ccc(CN3CCN(c4ccccc4)CC3)cc2)cc1	–	–	64	–	–	–
Fc1ccc(C2CC(c3ccco3)=NN2c2ccccc2)cc1 (stereo unspecified)	·	·	–	–	–	–
CC1=CC(C)(C)N2C(=O)C3(SCC(=O)N3c3ccc(O)cc3)c3cc(C)cc1c32 (stereo unspecified)	–	87	–	–	–	–
CC(=O)c1nc2ccccc2n1S(=O)(=O)c1ccc(C)cc1	–	–	–	–	–	40
CC1CCN(C(=O)CSCC(=O)Nc2nc(-c3cccs3)cs2)CC1	–	–	–	·	·	65
C=C(C)Cn1c(CCNC(=O)C(C)C)nc2ccccc21	–	–	–	–	–	41
COc1ccc(-c2n[nH]c3c2C(c2ccc(OC)c(OC)c2)N(c2ccccc2)C3=O)cc1 (stereo unspecified)	–	·	–	–	-3	–
Cc1c(N=C2Nc3cccc4cccc2c34)c(=O)n(-c2ccccc2)n1C	–	–	–	·	–	–
O=C(Nc1cccc(F)c1)C1CCN(c2nnnn2-c2ccccc2)CC1	–	–	–	–	–	–
CCOc1ccccc1CNC(=O)CCN1C(=O)COc2ccccc21	–	–	–	–	–	44
Cc1ccc(S(=O)(=O)N2CCN(C(=O)CN3CCc4ccccc4C3)CC2)cc1	–	–	–	–	–	–
CC1CC(C)CN(S(=O)(=O)c2ccc(C(=O)Nc3nnc(-c4cccs4)o3)cc2)C1 (stereo unspecified)	–	99	–	–	-4.5	–
Cc1nn2c(N3CCN(C(=O)c4ccco4)CC3)cc(C(C)(C)C)nc2c1-c1ccc(Cl)cc1	·	·	–	–	·	–
Nc1nn(S(=O)(=O)c2cccc3nsnc23)cc1-c1ccc(Br)cc1	–	–	79	–	–	72
CCc1ccc2nc(SCC(=O)N3CC(=O)Nc4ccccc43)c(C#N)cc2c1	·	·	·	–	-3.4	·
Cc1ccc(N=c2ssnc2Cl)cc1	–	·	–	–	–	–
O=C(CSc1ccccn1)N/N=C/c1cccc([N+](=O)[O-])c1	·	·	·	·	–	·
O=C1N=C(N2CCOCC2)S/C1=C1\C(=O)N(Cc2ccccc2)c2ccccc21	–	–	·	·	–	·
Cc1ccc(-c2nc3ccccc3[nH]2)cc1NC(=O)c1ccco1	–	–	–	–	–	–
COc1ccc(-c2nn(C)c(=O)c3ccccc23)cc1CNS(C)(=O)=O	–	–	–	–	–	42
CCCn1c(NC(=O)c2ccc(C)cc2)nc2ccccc21	–	–	–	–	–	–
SMILES	Calb biofilm kill	tolC growth inh	PostGolgi yeast	FAK blocker	PTK2B oligo ant	PostGolgi ctrl
COc1cc(NC2c3ccccc3C(=O)N2c2ccc(C)cn2)cc(OC)c1OC (stereo unspecified)	–	–	–	–	·	–
CCCn1c(SCC(=O)N2c3ccccc3CC2C)nnc1-c1ccco1 (stereo unspecified)	–	·	·	–	–	·
Cc1nnc(SCc2cccc(Oc3ccccc3)c2)n1N	–	–	–	–	–	–
CNC(=O)C12CCC(C)(c3nc4cc(C)c(C)cc4nc31)C2(C)C (stereo unspecified)	–	·	–	–	–	–
COc1ccccc1-c1cc(C(=O)NC(C)c2ccccc2)no1 (stereo unspecified)	–	72	–	–	–	61
CCc1ccccc1N=C1SCC(=O)N1C	·	–	–	–	–	–
Cc1ccccc1NS(=O)(=O)c1cc(C(=O)N2CCc3ccccc3C2)ccc1C	·	·	–	–	–	–
Cc1ccc(C2CC(C(F)(F)F)n3nc(C(=O)NCc4c(C)nn(C)c4C)c(Cl)c3N2)cc1 (stereo unspecified)	·	–	–	–	-3.5	–

Source: PubChem
